In ChEMBL document CHEMBL4251662, “Alkyl indole-based cannabinoid type 2 receptor tools: Exploration of linker and fluorophore attachment” (Eur J Med Chem, 2018):
Active and inactive are the calls of the source. No cut-off for these calls is given here.

Key:
Cannabinoid receptor 1 [1] = target: T1, Cannabinoid receptor 1 (Homo sapiens, UniProt P21554); experiment: Displacement of [3H]CP55,940 from N-terminal HA-tagged human CB1 receptor expressed in HEK293 cell membranes after 1 hr by microbeta scintillation counting method; settings: read-out: Ki
Cannabinoid receptor 1 [2] = target: T1, Cannabinoid receptor 1; experiment: Agonist activity at N-terminal HA-tagged human CB1 receptor expressed in HEK293 cells transfected with YFP-Epac-RLuc assessed as decrease in forskolin-stimulated cAMP level at 10 uM by BRET assay; assay type: functional, cell-based
Outline: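 Single-concentration screen at 10 µM in CB receptor-expressing HEK293 cells, run with and without CP55,940 as reference agonist. Forskolin-stimulated cAMP read by BRET biosensor. A fall in cAMP is scored as agonism and a rise as inverse agonism.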

Cannabinoid receptor 2 [3] = target: T2, Cannabinoid receptor 2 (Homo sapiens, UniProt P34972); experiment: Inverse agonist activity at N-terminal HA-tagged human CB2 receptor expressed in HEK293 cells transfected with YFP-Epac-RLuc assessed as increase in forskolin-stimulated cAMP level at 10 uM by BRET assay; assay type: functional, cell-based
Cannabinoid receptor 1 [4] = target: T1, Cannabinoid receptor 1; experiment: Agonist activity at N-terminal HA-tagged human CB1 receptor expressed in HEK293 cells transfected with YFP-Epac-RLuc assessed as decrease in forskolin-stimulated cAMP level by BRET assay relative to control; assay type: functional, cell-based
Outline: (§1)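 BRET cAMP biosensor read-out in HEK293 cells expressing HA-tagged human CB1 or CB2, with forskolin stimulation (5 µM). Concentration-response curves; area-under-curve values normalised to forskolin alone = 100% and basal = 0%. EC50 taken for agonists and IC50 for inverse agonists. Mean of at least three independent experiments, each point in duplicate.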

Cannabinoid receptor 2 [5] = target: T2, Cannabinoid receptor 2; experiment: Inverse agonist activity at N-terminal HA-tagged human CB2 receptor expressed in HEK293 cells transfected with YFP-Epac-RLuc assessed as increase in forskolin-stimulated cAMP level by BRET assay; assay type: functional, cell-based; outline: as §1
Cannabinoid receptor 2 [6] = target: T2, Cannabinoid receptor 2; experiment: Displacement of [3H]CP55,940 from N-terminal HA-tagged human CB2 receptor expressed in HEK293 cell membranes at 10 uM after 1 hr by microbeta scintillation counting method relative to control
Outline: (§2)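 Single-point competition screen against [3H]CP55,940 in HEK293 cells over-expressing 3HA-tagged hCB2 or hCB1. Compounds giving more than 50% displacement went on to full concentration-response curves.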

HEK293 [7] = experiment: Effect on forskolin-stimulated cAMP level in HEK293 cells at 1 uM by BRET assay relative to control; assay type: ADME, cell-based; settings: human, hek293, 1 µM
Outline: (§3)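 Wild-type HEK293 cells lacking transfected receptor, tested at 10 µM and 1 µM. Forskolin-stimulated cAMP measured by BRET as a check that responses are receptor-mediated.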

HEK293 [8] = experiment: Effect on forskolin-stimulated cAMP level in HEK293 cells at 10 uM by BRET assay relative to control; assay type: ADME, cell-based; settings: human, hek293, 10 µM; outline: as §3
Cannabinoid receptor 1 [9] = target: T1, Cannabinoid receptor 1; experiment: Displacement of [3H]CP55,940 from N-terminal HA-tagged human CB1 receptor expressed in HEK293 cell membranes at 10 uM after 1 hr by microbeta scintillation counting method relative to control; outline: as §2
Cannabinoid receptor 2 [10] = target: T2, Cannabinoid receptor 2; experiment: Displacement of [3H]CP55,940 from N-terminal HA-tagged human CB2 receptor expressed in HEK293 cell membranes after 1 hr by microbeta scintillation counting method; settings: read-out: Ki
Cannabinoid receptor 2 [11] = target: T2, Cannabinoid receptor 2; experiment: Inverse agonist activity at N-terminal HA-tagged human CB2 receptor expressed in HEK293 cells transfected with YFP-Epac-RLuc assessed as increase in forskolin-stimulated cAMP level by BRET assay relative to control; assay type: functional, cell-based; outline: as §1
[12] = target: T3, Free fatty acid receptor 4 (Homo sapiens) (UniProt Q5NUL3); experiment: Agonist activity at GPR120 (unknown origin); assay type: functional
T3 sequence (whole entry): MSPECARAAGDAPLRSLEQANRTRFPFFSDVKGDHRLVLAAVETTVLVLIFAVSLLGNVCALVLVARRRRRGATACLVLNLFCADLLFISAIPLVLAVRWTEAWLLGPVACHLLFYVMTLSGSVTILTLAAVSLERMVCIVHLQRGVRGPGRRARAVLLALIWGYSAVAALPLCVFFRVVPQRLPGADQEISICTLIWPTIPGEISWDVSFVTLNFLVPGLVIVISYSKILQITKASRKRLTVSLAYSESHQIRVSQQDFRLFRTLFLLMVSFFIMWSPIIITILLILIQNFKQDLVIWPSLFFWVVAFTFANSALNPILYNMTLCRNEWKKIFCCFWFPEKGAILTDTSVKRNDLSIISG

Cannabinoid receptor 1 [13] = target: T1, Cannabinoid receptor 1; experiment: Activity at N-terminal HA-tagged human CB1 receptor expressed in HEK293 cells transfected with YFP-Epac-RLuc assessed as effect on forskolin-stimulated cAMP level by BRET assay; assay type: functional, cell-based; outline: as §1
Cannabinoid receptor 1 [14] = target: T1, Cannabinoid receptor 1; experiment: Activity at N-terminal HA-tagged human CB1 receptor expressed in HEK293 cells transfected with YFP-Epac-RLuc assessed as effect on forskolin-stimulated cAMP level by BRET assay relative to control; assay type: functional, cell-based; outline: as §1
Leishmania donovani = experiment: Growth inhibition of Leishmania donovani; assay type: functional, organism-based
Cannabinoid receptor 2 [15] = target: T2, Cannabinoid receptor 2; experiment: Activity at N-terminal HA-tagged human CB2 receptor expressed in HEK293 cells transfected with YFP-Epac-RLuc assessed as effect on forskolin-stimulated cAMP level by BRET assay; assay type: functional, cell-based; outline: as §1
[16] = target: Interleukin-17A (Homo sapiens) (UniProt Q16552); experiment: Inhibition of IL-17 (unknown origin) assessed as disruption of IL-17 protein-protein interaction
[17] = target: T4, Nicotinamide N-methyltransferase (Homo sapiens) (UniProt P40261); experiment: Inhibition of NNMT (unknown origin)
T4 sequence (whole entry): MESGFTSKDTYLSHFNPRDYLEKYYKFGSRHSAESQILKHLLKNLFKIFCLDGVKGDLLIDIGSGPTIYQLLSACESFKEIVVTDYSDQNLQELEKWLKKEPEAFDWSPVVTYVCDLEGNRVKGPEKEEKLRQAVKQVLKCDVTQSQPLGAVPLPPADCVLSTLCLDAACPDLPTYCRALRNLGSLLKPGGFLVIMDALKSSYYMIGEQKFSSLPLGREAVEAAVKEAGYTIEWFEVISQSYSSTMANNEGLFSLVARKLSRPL

[18] = target: Potassium voltage-gated channel subfamily KQT member 2 (Homo sapiens) (UniProt O43526); experiment: Agonist activity at KCNQ2 (unknown origin)
Cannabinoid receptor 2 [19] = target: T2, Cannabinoid receptor 2; experiment: Activity at N-terminal HA-tagged human CB2 receptor expressed in HEK293 cells transfected with YFP-Epac-RLuc assessed as effect on forskolin-stimulated cAMP level by BRET assay relative to control; assay type: functional, cell-based; outline: as §1
[20] = target: Proprotein convertase subtilisin/kexin type 9 (Homo sapiens) (UniProt Q8NBP7); experiment: Inhibition of PCSK9 (unknown origin)
[21] = target: T5, Potassium voltage-gated channel subfamily KQT member 3 (Homo sapiens) (UniProt O43525); experiment: Agonist activity at KCNQ3 (unknown origin)
T5 sequence (whole entry): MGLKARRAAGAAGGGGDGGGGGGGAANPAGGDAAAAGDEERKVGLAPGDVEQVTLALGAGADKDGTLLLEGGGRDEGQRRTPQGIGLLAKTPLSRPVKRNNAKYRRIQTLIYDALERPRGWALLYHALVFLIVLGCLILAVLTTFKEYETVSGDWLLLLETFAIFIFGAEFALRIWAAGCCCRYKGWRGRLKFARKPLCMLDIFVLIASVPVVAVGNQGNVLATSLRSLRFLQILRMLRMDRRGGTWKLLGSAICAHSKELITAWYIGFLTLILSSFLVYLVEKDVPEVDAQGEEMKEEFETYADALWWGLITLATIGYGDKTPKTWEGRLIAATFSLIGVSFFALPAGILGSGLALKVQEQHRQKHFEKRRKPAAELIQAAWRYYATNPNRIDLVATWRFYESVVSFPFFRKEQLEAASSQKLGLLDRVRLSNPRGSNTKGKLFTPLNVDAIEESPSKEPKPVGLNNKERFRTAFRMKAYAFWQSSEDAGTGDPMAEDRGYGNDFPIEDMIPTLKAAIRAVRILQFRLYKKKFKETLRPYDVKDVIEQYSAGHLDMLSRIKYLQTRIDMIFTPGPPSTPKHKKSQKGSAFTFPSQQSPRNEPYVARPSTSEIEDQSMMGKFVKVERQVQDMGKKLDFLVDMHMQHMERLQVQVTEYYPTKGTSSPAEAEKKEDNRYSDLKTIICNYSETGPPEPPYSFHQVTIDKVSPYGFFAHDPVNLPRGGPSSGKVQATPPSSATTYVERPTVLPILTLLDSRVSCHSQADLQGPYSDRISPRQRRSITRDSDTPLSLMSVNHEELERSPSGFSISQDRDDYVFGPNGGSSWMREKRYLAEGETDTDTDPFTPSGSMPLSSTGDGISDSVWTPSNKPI

Cannabinoid receptor 1 [22] = target: T1, Cannabinoid receptor 1; experiment: Agonist activity at N-terminal HA-tagged human CB1 receptor expressed in HEK293 cells transfected with YFP-Epac-RLuc assessed as decrease in forskolin-stimulated cAMP level by BRET assay; assay type: functional, cell-based; outline: as §1

T1 sequence (P21554 whole entry): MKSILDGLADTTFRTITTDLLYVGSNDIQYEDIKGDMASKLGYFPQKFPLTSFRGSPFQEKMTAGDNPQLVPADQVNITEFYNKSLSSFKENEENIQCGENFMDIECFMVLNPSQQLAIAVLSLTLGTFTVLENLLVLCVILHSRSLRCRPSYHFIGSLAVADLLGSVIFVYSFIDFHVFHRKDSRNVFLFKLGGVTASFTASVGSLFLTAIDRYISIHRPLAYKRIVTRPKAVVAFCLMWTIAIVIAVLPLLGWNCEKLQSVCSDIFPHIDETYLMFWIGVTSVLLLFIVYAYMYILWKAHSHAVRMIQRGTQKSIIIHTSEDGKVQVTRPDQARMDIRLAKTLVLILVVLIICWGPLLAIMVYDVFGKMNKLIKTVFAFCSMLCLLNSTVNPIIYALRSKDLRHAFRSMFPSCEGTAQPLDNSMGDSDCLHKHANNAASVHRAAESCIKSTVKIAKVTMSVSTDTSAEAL
T2 sequence (P34972 whole entry): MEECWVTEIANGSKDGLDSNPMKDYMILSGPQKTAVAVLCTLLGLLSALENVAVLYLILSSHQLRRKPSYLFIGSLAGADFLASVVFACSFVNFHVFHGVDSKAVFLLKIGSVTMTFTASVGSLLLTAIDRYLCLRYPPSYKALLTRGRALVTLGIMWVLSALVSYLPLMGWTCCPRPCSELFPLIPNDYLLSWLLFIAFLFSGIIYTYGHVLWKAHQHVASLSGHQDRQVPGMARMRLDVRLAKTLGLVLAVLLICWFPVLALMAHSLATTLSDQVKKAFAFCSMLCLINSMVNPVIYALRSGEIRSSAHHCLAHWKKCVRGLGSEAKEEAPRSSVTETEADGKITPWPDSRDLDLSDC
Chain of Interleukin-17A (Homo sapiens) (Q16552 whole entry): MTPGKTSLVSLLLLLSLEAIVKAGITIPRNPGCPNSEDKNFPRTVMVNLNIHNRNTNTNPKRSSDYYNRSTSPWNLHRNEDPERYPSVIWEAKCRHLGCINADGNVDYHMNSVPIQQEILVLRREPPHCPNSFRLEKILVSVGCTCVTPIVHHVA
Chain of Potassium voltage-gated channel subfamily KQT member 2 (Homo sapiens) (O43526 whole entry): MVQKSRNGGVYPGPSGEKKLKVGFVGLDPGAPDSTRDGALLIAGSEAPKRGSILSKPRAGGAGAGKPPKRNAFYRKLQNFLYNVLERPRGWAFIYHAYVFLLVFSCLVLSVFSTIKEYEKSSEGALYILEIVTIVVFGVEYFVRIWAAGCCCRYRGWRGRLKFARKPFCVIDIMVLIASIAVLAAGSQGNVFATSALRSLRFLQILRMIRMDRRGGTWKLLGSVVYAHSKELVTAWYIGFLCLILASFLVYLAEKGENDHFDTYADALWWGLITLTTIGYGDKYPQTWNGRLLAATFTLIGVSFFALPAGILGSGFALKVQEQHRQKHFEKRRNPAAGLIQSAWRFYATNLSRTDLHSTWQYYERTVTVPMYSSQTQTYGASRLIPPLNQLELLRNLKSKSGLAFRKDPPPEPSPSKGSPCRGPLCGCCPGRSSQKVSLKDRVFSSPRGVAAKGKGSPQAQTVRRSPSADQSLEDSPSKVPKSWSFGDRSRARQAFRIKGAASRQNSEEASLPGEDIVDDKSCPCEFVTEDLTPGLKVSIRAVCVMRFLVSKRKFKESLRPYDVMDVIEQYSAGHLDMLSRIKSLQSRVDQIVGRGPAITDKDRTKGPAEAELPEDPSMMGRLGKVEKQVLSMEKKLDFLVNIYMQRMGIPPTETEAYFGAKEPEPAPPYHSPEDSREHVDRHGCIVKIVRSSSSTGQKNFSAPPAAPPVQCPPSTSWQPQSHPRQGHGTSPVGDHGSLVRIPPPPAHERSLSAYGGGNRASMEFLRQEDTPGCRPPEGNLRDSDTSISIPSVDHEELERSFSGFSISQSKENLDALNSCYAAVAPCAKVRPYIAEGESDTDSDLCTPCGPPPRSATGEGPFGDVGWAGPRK
Chain of Proprotein convertase subtilisin/kexin type 9 (Homo sapiens) (Q8NBP7 31-152 limits assumed): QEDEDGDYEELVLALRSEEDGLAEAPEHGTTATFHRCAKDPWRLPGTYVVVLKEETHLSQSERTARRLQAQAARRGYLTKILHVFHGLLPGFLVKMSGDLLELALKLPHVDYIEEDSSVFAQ
Chain of Proprotein convertase subtilisin/kexin type 9 (Homo sapiens) (Q8NBP7 153-692 limits assumed): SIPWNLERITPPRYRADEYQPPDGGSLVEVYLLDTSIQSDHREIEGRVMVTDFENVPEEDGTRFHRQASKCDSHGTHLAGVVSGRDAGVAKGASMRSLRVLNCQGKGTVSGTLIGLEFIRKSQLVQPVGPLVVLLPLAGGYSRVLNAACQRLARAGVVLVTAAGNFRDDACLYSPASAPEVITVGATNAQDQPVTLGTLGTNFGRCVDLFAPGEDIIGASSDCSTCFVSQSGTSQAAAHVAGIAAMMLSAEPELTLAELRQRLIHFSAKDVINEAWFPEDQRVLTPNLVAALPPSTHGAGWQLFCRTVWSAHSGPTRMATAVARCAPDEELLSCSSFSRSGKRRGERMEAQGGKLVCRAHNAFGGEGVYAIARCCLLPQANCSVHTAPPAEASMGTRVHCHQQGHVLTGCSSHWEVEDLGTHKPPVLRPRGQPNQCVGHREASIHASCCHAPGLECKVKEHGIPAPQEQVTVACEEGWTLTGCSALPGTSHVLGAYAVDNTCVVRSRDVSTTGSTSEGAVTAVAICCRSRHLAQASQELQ

Structure (SMILES)	Ki (Cannabinoid receptor 1 [1]) [nM]	Activity (Cannabinoid receptor 1 [2])	Activity (Cannabinoid receptor 2 [3])	Emax (Cannabinoid receptor 1 [4]) [%]	IC50 (Cannabinoid receptor 2 [5]) [nM]	inhibition (Cannabinoid receptor 2 [6]) [%]	Activity (HEK293 [7]) [%]	Activity (HEK293 [8]) [%]	inhibition (Cannabinoid receptor 1 [9]) [%]	Ki (Cannabinoid receptor 2 [10]) [nM]	Emax (Cannabinoid receptor 2 [11]) [%]	Activity [12]	growth inhibition (GI) (Leishmania donovani)	inhibition [16]	inhibition [17]	Activity [18]	inhibition [20]	Activity [21]	other results
COC(=O)CCCCOc1cccc2c(C(=O)c3ccc(OC)cc3)cn(CC3CCOCC3)c12	1580	Active	Active	77.8	> 10000	> 50	124.3	160.6	> 50	201	166								
CCCOc1ccc2c(c1)c(C(=O)c1ccc(OC)cc1)cn2CC1CCOCC1	4530					> 50	95	127.6	> 50	1350		inactive	inactive	inactive	inactive	inactive	inactive	inactive	Activity (Cannabinoid receptor 1 [13]): inactive; Emax (Cannabinoid receptor 1 [14]): inactive; Activity (Cannabinoid receptor 2 [15]): inactive; Emax (Cannabinoid receptor 2 [19]): inactive
COc1ccc(C(=O)c2cn(CC3CCOCC3)c3c(OCCCCC(=O)O)cccc23)cc1	> 10000	Active	Active	82.5	> 10000	> 50	105.6	129.1	> 50	1310	124								
COc1ccc(C(=O)c2cn(CC3CCOCC3)c3c(O)cccc23)cc1	3580	Active	Active	64.3	272	> 50	104.3	135.3	> 50	53.9	190	inactive	inactive	inactive	inactive	inactive	inactive	inactive	EC50 (Cannabinoid receptor 1 [22]): 632 nM
